# Most compounds without a hit are left out; they make up all but 4% or so of the library.
# XBP1 UPR activ – activators of adaptive XBP1 UPR arm, primary screen, cell-based, CHO-XBP1 luciferase reporter, luminescence, uHTS | IRE1-XBP1 UPR activation; percent of tunicamycin response, DMSO as zero | activation, % at 20 µM | 330,000 tested, 0.33% active | AID 463104, 2010;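 active means versus positive control, 20 µM dose yields 30% or more activation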;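 further: 100% = tunicamycin at 10 µg/mL and 0% = DMSO only wells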
#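 Material: CHO-XBP1 cells stably carrying IRE1-XBP1-driven luciferase reporter | Medium: F12 with 10% serum | Compound dosing: 20 µM single concentration, DMSO 1% | Incubation: Overnight seeding at 37 °C, 6 h compound treatment at 37 °C | Detection: Steady-Glo luminescence read | Read-out basis: % activation of reporter signal versus tunicamycin and DMSO controls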
# ABHD5-PLIN5 inh – ABHD5-PLIN5 interaction inhibitors, primary screen, cell lysate, split luciferase complementation, luminescence; 360,000 tested, 0.78% active; inhibition, % at 4 µM; AID 602281, 2012; Split G. princeps luciferase complementation, 4 h;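 active means inhibition above the mean inhibition across every tested compound plus 3 SD, cut at about 22% in these data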;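 further: 0% = DMSO only wells and the 100% control is not disclosed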
# Target sequence (Q00G26 whole entry, looked up): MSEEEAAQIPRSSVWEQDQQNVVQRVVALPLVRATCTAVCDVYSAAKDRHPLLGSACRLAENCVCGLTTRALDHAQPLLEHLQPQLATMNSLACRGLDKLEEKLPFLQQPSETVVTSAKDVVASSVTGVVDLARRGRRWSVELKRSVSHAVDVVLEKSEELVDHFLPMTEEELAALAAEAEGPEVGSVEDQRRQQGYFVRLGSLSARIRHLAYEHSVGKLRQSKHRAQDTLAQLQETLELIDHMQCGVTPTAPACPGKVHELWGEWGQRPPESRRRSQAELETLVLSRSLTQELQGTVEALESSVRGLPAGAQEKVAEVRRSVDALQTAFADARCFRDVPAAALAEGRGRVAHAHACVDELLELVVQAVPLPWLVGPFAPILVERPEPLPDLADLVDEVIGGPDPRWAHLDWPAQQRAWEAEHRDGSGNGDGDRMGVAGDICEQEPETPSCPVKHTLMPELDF
# Target sequence (Q8WTS1 whole entry, looked up): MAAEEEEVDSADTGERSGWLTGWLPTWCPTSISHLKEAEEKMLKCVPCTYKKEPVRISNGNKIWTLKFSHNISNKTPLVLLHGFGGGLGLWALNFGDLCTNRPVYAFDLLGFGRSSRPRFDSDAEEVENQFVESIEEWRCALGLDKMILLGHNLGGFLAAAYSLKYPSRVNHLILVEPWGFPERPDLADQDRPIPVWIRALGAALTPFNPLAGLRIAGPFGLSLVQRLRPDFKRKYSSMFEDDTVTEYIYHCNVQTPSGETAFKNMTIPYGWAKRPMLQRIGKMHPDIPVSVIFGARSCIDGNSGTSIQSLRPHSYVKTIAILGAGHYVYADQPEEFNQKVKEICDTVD
# Granule exo inh – LAMP-1 surface exposure blockers, TALL-104 cells – cell-based, flow cytometry, MLPCN library, primary screen; inhibition, % at 10 µM; 360,000 tested, 0.66% active; AID 651702, 2012; TALL-104 LAMP-1 surface exposure; cells stimulated with thapsigargin and PMA;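 active means inhibition above about 55%, limit read from the data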
# UPR CHOP act – activators of apoptotic CHOP UPR arm, primary screen, cell-based, CHO-CHOP luciferase reporter, luminescence, uHTS; UPR activation; percent of tunicamycin response over DMSO baseline; activation, % at 10 µM; 330,000 tested, 0.34% active; AID 449763, 2010;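 active means at 10 µM dose, activation of 40% or more, normalized to positive control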;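 further: 100% = tunicamycin at 10 µg/mL and 0% = DMSO alone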
#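 Dosing – one dose, 10 µM in 0.5% DMSO · System – CHO-CHOP cells, stable luciferase reporter of PERK-eIF2a-CHOP signalling · Input – 500 cells/well · Control set – tunicamycin 10 µg/mL final as positive, DMSO-only wells as negative · Timing – 6 h compound treatment, 37 °C · Measure – % activation vs tunicamycin · Technique – luminescence read with Steady-Glo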
# Mdm2 MdmX PPI – inhibitors of human Mdm2-MdmX association, primary screen, cell-based, luminescence, split luciferase, SaOS-2, uHTS. inhibition, % at 8 µM. SaOS-2 split-luciferase Mdm2/MdmX complementation. Protein Mdm4 (Homo sapiens) + E3 ubiquitin-protein ligase Mdm2 (Homo sapiens), …. 330,000 tested, 3% active;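 active means inhibition of at least 50% at 8 µM in the primary screen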
# Mdm2 MdmX conf – Mdm2-MdmX complex disruptors, retested hits, confirmation, luminescence, single concentration; 10,000 tested, 55% active; inhibition, % at 8 µM; AID 489028, 2010; Mdm2-MdmX binding, luminescent assay; shares compounds with Mdm2 MdmX PPI; in the data active means inhibition above about 40%
# FLuc counter – full-length luciferase signal inhibition, confirmation, counter-screen for Mdm2/MdmX interaction inhibitor project, cell-based, single concentration, SaOS-2; 6,200 tested, 77% active; inhibition, % at 8 µM; shares compounds with Mdm2 MdmX PPI; AID 504607, 2011; SaOS-2 full-length luciferase counterscreen, luminescence;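 active means mean inhibition at 8 µM reaching about 37%, which flags the compound as non-specific, limit read from the data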;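 further: p53-null SaOS-2 cells with luciferase driven by a doxycycline-inducible promoter; compound on cells about two nights before reading with doxycycline added after day one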
# The depositor's hits bear a star; / = no result shown.
SMILES,XBP1 UPR activ,ABHD5-PLIN5 inh,Granule exo inh,UPR CHOP act,Mdm2 MdmX PPI,Mdm2 MdmX conf,FLuc counter
COc1ccc(-c2cc(C(=O)N(C)Cc3nc4ccccc4c(=O)[nH]3)c3ccccc3n2)cc1OC,-2,-10,-10,3,52*,12,/
COc1cc(/C=C(\C#N)c2nc3ccc(C)cc3[nH]2)cc([N+](=O)[O-])c1O,/,7,8,/,/,/,/
Cc1cc(OCC(=O)Nc2nnc(C3CC3)s2)ccc1Cl,/,-3,-16,/,/,/,/
CCC(CC)N1CCN(Cc2nc3ccc([N+](=O)[O-])cc3c(=O)n2-c2ccccc2F)CC1,-2,-5,13,1,2,/,/
O=S(=O)(c1cccs1)N1CCN(c2ccccc2)CC1,0,0,10,-1,12,/,/
FC(F)(F)c1cnc2c(-c3ccccc3)n[nH]c2c1,1,-1,-1,3,-98,/,/
O=C(c1ncc[nH]1)c1ccccc1Cl,-4,-5,-3,4,-13,/,/
CC(C)N(C(=O)[C@H]1C[C@H](CC(=O)NCc2cccc(C(F)(F)F)c2)C(=O)N2CCc3c([nH]c4cc(-c5ccco5)ccc34)[C@]12C)C(C)C,3,22*,19,5,77*,3,/
CCCCn1c(=O)[nH]c(=O)c2c1nc(-c1ccc(-c3ccccc3)cc1)n2C,22,0,-6,6,62*,35,94*
O=C(CSc1cccc2cccnc12)N1CCCC1,10,-9,0,-8,66*,3,/
COCC(=O)Nc1ncc(S(=O)(=O)c2ccc([N+](=O)[O-])cc2)s1,-1,4,-1,1,11,/,/
CCN(CC)S(=O)(=O)c1ccc2oc(SCC(=O)Nc3cc(C)on3)nc2c1,1,-4,6,0,55*,57*,52*
CCCOc1c(OC)cccc1C1CC(=O)Nc2cc3c(cc21)OCO3 (configuration not stated),-2,-1,3,2,55*,51*,68*
Nc1cc(C(=O)OCC(=O)Nc2ccc(N3CCOCC3)cc2)ccc1Cl,-2,-8,7,1,17,/,/
C=C(C(=O)c1ccccc1)C(C)CC(=O)c1ccccc1 (configuration not stated),-5,14,-3,3,64*,61*,32
Cc1cccc(CN(C)C[C@@H]2OCc3cnnn3CCCC(=O)N([C@H](C)CO)C[C@H]2C)c1,/,5,5,/,/,/,/
CN(C(=O)COC(=O)c1cc2ccccc2cc1O)c1ccccc1,2,-5,8,3,-14,/,/
C[C@H](O)[C@@H]1C(=O)N2CCc3ccc(-c4cccc(F)c4)cc3[C@@H]2C[C@@H]1N(C)S(=O)(=O)c1ccccc1,/,-1,-3,/,/,/,/
CC[C@@H]1CC=C[C@H]2[C@H]1C(=O)N(Cc1ccccc1)[C@H]2c1cc(C)ccc1F,-2,/,/,1,54*,42*,49*
CCOc1cc(/C=C/C(=O)Nc2ccc(C(=O)NCCN(CC)CC)cc2)ccc1OCC(C)C,0,11,3,0,94*,28,/
CCC(=O)NC(c1ccc(C)cc1)c1ccc2cccnc2c1O (configuration not stated),17,7,9,23,79*,86*,24
COc1ccc2nc(Nc3ccccc3)sc2c1,3,-1,0,0,-157,/,/
CNc1nc(Nc2ccc(Br)cc2)nc(N)c1[N+](=O)[O-],6,0,-5,6,67*,-20,/
C=CC[C@@H](CC(=O)N[C@H](CO)Cc1ccccc1)C(=O)N[C@H](COC(=O)[C@@H](CC=C)Cc1ccc(F)cc1)Cc1c[nH]c2ccccc12,-2,-5,2,24,81*,49*,37*
CCc1c(C)nc2ccc(Br)cc2c1SCCC#N,3,-2,0,-1,67*,59*,23
SMILES,XBP1 UPR activ,ABHD5-PLIN5 inh,Granule exo inh,UPR CHOP act,Mdm2 MdmX PPI,Mdm2 MdmX conf,FLuc counter
CCOc1ccc(N(CC(=O)NCCSc2ccccn2)S(C)(=O)=O)cc1,-1,3,-1,0,22,/,/
COc1cc(C(=O)COC(=O)c2cccs2)cc(OC)c1OC,6,3,2,0,40,/,/
CCOC(=O)c1cnc(SCC(=O)Nc2cc(C(F)(F)F)ccc2N2CCOCC2)nc1N,0,-2,-1,-2,55*,-4,/
COc1ccc(C2CC(c3ccc4ccccc4c3)=NN2C(=O)CNC2CCCCC2)cc1 (configuration not stated),-1,11,45,0,62*,28,/
CCN(CC)CCNC(=O)c1cc2c(-c3ccc(Cl)cc3)nn(C)c2s1,-2,16,11,2,39,/,/
COc1ccccc1C(=O)N(CCC1CCCN1C)c1nc2ccccc2s1 (configuration not stated),-4,10,8,-2,82*,79*,106*
COc1ccc(OC)c(-c2c(C#N)c(N)nc3c2c(=O)nc2sccn23)c1,-1,4,-1,-2,-8,/,/
O=C1C2C(c3ccccc3)CC=CC2[C@H](c2ccc3ccccc3c2)N1Cc1ccccc1 (some centres not stated),0,-6,2,4,57*,30,/
Cc1ccc(Nc2nc(C)cc(C)n2)c(Br)c1,3,-8,0,0,-7,/,/
CCc1nc2c(cnn2-c2ccc(Cl)cc2)c(=O)n1-c1ccc(OC)cc1,5,-1,0,1,19,/,/
CCOc1ccc2nc(NC(=O)CS(=O)(=O)c3ccccc3)sc2c1,1,-6,-4,1,19,/,/
N#CCC(=O)Nc1ccc(C(=O)NNC(=O)c2ccccc2-n2cccc2)cc1,-4,16,-4,1,1,/,/
Cc1cccc(CSc2nc(N)c(C#N)c(-c3cccs3)c2C#N)c1,3,-6,13,-2,30,/,/
